pIC50: −log10 of the molar value. Activity calls are given as the source filed them. No cut-off for these calls is given here.
Columns and labels:
[1] = Solubility of the compound in DMEM in presence of 10% FBS; type: physicochemical
[2] = biological target: Amyloid-beta precursor protein (Homo sapiens) (UniProt P05067); assay: Inhibition of amyloid beta (1 to 42) (unknown origin) self aggregation at 25 uM after 24 hrs by ThT-based fluorometric method relative to control
Summary of the method: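 Aβ1-42 (25 µM final) incubated at 37 °C for 24 h ± compound in 50 mM phosphate buffer pH 7.4, with DMSO stocks diluted in buffer. Then 5 µM thioflavin T in 50 mM glycine-NaOH pH 8.5 was added and read at ex 446/em 490 nm. Run in triplicate. % inhibition = (1−IFi/IFc)×100 after background subtraction.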

[3] = Metal chelating activity assessed as compound-Al3+ complex formation by measuring shift in maximum absorption wavelength at 37.5 uM after 30 mins by UV-vis spectrophotometric method
Summary of the method: (§1)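 UV absorption scanned from 200 to 600 nm after 30 min at room temperature in methanol. Compound and each metal salt (CuCl2, ZnCl2, AlCl3, FeSO4) were at 37.5 µM final. Spectra compared with and without metal.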

[4] = Cytotoxicity against human SH-SY5Y cells assessed as cell viability at 100 uM after 24 hrs by MTT assay relative to control; type: cell-based; details: read-out: Activity
Summary of the method: (§2)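 SH-SY5Y cells grown in DMEM with 10% FBS at 37 °C, 5% CO2, seeded 4 × 10^4 cells/well and incubated 24 h. Compounds given at 1, 10 and 100 µM (1% DMSO final) for 24 h. MTT (5 mg/ml) added for 4 h, cells lysed overnight in DMF/SDS, absorbance read at 590 nm against control. Three independent experiments.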

[5] = Inhibition of rat serum BuChE using butyrylthiocholine iodide as substrate after 15 mins by Ellman's method; type: ADME
Acetylcholinesterase [6] = biological target: T1, Acetylcholinesterase (Homo sapiens, UniProt P22303); assay: Inhibition of human erythrocyte AChE induced amyloid beta (1 to 40) aggregation at 25 uM after 24 hrs by ThT-based fluorometric method relative to control
T1 sequence (P22303 whole entry): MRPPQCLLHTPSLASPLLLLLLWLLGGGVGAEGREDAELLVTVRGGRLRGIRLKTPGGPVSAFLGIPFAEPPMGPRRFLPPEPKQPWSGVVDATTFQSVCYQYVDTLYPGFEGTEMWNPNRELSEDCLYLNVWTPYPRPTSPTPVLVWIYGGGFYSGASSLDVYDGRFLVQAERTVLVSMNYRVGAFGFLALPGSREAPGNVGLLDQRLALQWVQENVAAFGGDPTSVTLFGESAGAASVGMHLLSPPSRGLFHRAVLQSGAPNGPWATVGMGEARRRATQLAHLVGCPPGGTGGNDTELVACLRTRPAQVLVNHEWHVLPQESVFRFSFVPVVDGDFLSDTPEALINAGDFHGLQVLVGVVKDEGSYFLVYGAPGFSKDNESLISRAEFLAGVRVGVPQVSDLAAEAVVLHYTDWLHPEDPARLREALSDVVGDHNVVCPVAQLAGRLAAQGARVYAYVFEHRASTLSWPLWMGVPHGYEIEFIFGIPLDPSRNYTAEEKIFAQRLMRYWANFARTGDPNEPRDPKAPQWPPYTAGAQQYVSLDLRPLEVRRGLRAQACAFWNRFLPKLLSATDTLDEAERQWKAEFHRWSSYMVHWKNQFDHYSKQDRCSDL
Summary of the method: (§3)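 HFIP-pretreated Aβ1-40 (230 µM final) co-incubated 24 h at room temperature with human AChE (2.3 µM; Aβ/AChE 100:1) ± compound in sodium phosphate buffer pH 8.0. Then 5 µM thioflavin T in glycine-NaOH pH 8.5 was added and read at ex 446/em 490 nm. Triplicate. % inhibition calculated from fluorescence with/without inhibitor, each minus its blank (Aβ alone, AChE alone, Aβ+inhibitor).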

[7] = Metal chelating activity assessed as compound-Cu2+ complex formation by measuring red shift at 37.5 uM after 30 mins by UV-vis spectrophotometric method; summary of the method: as §1
[8] = Metal chelating activity assessed as compound-Zn2+ complex formation by measuring shift in maximum absorption wavelength at 37.5 uM after 30 mins by UV-vis spectrophotometric method; summary of the method: as §1
Acetylcholinesterase [9] = biological target: Acetylcholinesterase (Electrophorus electricus, UniProt O42275); assay: Inhibition of electric eel AChE using acetylthiocholine iodide as substrate after 15 mins by Ellman's method
Acetylcholinesterase (Electrophorus electricus, UniProt O42275), sequence (O42275 whole entry): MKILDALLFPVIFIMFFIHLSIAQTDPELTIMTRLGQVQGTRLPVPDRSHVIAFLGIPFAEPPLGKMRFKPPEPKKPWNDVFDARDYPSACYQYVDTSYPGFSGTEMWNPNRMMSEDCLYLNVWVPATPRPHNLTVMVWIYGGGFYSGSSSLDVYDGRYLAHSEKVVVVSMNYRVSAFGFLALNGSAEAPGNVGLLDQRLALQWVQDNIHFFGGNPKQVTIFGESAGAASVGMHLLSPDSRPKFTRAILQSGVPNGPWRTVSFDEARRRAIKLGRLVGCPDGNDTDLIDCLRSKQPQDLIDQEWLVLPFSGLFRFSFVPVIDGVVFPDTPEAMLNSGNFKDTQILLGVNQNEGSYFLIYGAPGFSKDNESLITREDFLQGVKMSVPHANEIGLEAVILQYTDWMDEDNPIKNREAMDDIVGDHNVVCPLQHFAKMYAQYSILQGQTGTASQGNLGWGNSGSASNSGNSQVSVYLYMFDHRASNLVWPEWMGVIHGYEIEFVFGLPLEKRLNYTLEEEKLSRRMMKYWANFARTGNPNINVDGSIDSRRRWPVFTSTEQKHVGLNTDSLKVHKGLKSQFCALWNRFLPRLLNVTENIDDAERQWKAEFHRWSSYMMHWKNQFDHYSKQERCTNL

Acetylcholinesterase [10] = biological target: T1, Acetylcholinesterase; assay: Inhibition of human erythrocyte AChE induced amyloid beta (1 to 40) aggregation after 24 hrs by ThT-based fluorometric method; summary of the method: as §3
Mus musculus = assay: Reversal of scopolamine-induced memory impairment in Kunming mouse assessed as step-down latency time at 22 mg/kg, po administered 60 mins prior to training trial followed by scopolamine challenge at 30 mins post dose measured 24 hrs after training trial by passive avoidance test; type: functional
Summary of the method: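 Kunming mice, 18–22 g, six weeks old, either sex; 10 per group. Oral dosing 1 h before training (test compound 3.67, 7.33, 22 mg/kg; donepezil 5.0 mg/kg), scopolamine 3 mg/kg i.p. 30 min later. Training: 0.5 mA, 2 s foot shock on stepping off the block. Step-down latency measured 24 h later. Mean ± SEM.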

[11] = Metal chelating activity assessed as compound-Fe2+ complex formation by measuring shift in maximum absorption wavelength at 37.5 uM after 30 mins by UV-vis spectrophotometric method; summary of the method: as §1
[12] = Metal chelating activity assessed as inhibition of Cu2+ induced amyloid beta (1 to 42) aggregation at 25 uM after 24 hrs by ThT-based fluorometric method relative to control
Summary of the method: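 Aβ1-42 (25 µM) with Cu2+ (25 µM, one equivalent) in 20 mM HEPES pH 6.6 with NaCl, incubated 24 h at 37 °C ± compound (25 µM). Then 5 µM thioflavin T in glycine-NaOH pH 8.5 was added and read at ex 446/em 490 nm. Triplicate. % inhibition relative to no-compound control.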

Acetylcholinesterase [13] = biological target: T2, Acetylcholinesterase (Rattus norvegicus, UniProt P37136); assay: Inhibition of rat cortex homogenate AChE using acetylthiocholine iodide as substrate after 15 mins in presence of BuChE inhibitor iso-OMPA by Ellman's method
T2 sequence (P37136 whole entry): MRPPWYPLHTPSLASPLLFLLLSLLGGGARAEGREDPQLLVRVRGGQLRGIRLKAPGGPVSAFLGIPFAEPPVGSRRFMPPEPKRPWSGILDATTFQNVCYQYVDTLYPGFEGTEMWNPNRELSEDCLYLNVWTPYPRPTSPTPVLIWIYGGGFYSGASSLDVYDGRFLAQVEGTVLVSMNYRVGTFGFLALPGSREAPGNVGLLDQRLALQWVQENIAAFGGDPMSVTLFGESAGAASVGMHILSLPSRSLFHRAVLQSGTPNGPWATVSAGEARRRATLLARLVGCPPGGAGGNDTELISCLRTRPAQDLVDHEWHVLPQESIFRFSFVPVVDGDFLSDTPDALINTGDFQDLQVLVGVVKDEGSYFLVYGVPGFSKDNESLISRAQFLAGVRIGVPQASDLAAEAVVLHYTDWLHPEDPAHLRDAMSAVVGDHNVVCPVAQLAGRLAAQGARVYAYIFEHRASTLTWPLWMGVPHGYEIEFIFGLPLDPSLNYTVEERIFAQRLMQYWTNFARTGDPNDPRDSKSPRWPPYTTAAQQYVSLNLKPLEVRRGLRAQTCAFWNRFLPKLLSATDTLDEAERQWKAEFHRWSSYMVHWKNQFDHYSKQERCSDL

SH-SY5Y = assay: Cytotoxicity against human SH-SY5Y cells assessed as reduction in cell viability up to 10 uM after 24 hrs by MTT assay; type: cell-based; summary of the method: as §2
PC-12 = assay: Neuroprotective activity against H2O2-induced cell injury in rat PC12 cells assessed as cell viability at 10 uM preincubated for 24 hrs followed by incubation with H2O2 for 2 hrs measured after 24 hrs by MTT assay (reference value: 43.9%); type: functional; details: read-out: Activity
Summary of the method: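 PC12 cells in phenol-red-free DMEM with 10% FCS, plated at 10^5 cells/well. Cells preincubated 24 h with compound (1.0 or 10.0 µM; dissolved in 2% DMSO, diluted in PBS), then exposed to H2O2 100 µM for 2 h. Medium replaced; viability assessed 24 h later by MTT (4 h, 37 °C), lysis in DMF/SDS, A590.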

Amyloid-beta precursor protein (Homo sapiens), sequence (P05067 whole entry): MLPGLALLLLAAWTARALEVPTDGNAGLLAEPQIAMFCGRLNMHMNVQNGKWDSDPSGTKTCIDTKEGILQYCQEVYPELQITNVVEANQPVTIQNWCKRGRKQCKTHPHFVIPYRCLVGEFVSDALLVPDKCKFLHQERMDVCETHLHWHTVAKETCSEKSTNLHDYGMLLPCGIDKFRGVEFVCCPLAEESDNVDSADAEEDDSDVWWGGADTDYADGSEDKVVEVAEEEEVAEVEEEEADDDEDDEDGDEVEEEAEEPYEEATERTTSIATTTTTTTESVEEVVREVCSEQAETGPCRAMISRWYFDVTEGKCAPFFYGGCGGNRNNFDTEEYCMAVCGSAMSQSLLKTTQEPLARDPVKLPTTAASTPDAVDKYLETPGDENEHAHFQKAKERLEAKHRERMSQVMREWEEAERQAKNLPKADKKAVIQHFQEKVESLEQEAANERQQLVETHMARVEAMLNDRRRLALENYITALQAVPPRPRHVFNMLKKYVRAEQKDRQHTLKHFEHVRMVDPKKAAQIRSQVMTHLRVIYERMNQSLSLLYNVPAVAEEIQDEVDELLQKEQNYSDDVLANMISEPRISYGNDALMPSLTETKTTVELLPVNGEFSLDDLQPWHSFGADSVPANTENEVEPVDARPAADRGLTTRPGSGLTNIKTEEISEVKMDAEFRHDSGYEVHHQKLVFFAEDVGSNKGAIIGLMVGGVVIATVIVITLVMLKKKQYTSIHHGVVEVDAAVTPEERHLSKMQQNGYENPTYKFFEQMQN

CCN(CCCCNC(=O)COc1ccc(-c2cc(=O)c3c(O)c(OC)c(OC)cc3o2)cc1)Cc1ccccc1OC
solubility [1]: Insoluble | inhibition [2]: 57.1% | Activity [3]: Active | viability at 24 h, 100 µM [4]: 82.4% | pIC50 [5]: < 3.30 | inhibition (Acetylcholinesterase [6]): 32.7% | Activity [7]: Active | Activity [8]: inactive | pIC50 (Acetylcholinesterase [9]): 4.80 | inhibition (Acetylcholinesterase [10]): Dose-dependent effect | Time (Mus musculus): 176.4 s | Activity [11]: inactive | inhibition [12]: 43.4% | pIC50 (Acetylcholinesterase [13]): 7.29 | Activity (SH-SY5Y): Non-Toxic | viability at 10 µM (PC-12): 82.7%
